Results from ChEMBL document CHEMBL2396592, “Discovery of Dap-3 polymyxin analogues for the treatment of multidrug-resistant Gram-negative nosocomial infections” (J Med Chem, 2013).
Values after ≈ are worked out from the molar mass of the structure shown.

Legend:
Canis familiaris [1] = assay: Ratio of compound fAUC in beagle dog at 11 mg/kg, iv bid for 7 days to polymyxin B fAUC in beagle dog at 6 mg/kg, iv bid for 7 days; type: ADME, organism-based, Canis lupus familiaris; conditions: in vivo, 168 h
[2] = Ratio of fAUC in ICR mouse neutropenic infection model to MIC for Pseudomonas aeruginosa assessed during measurement of 1 log decrease parameter; type: functional
[3] = Ratio of fAUC in ICR mouse neutropenic infection model to MIC for Pseudomonas aeruginosa assessed during measurement of statis parameter; type: functional
[4] = Ratio of fAUC in ICR mouse neutropenic infection model to MIC for Pseudomonas aeruginosa assessed during measurement of 50% of maximal efficacy; type: functional
[5] = Ratio of fAUC in ICR mouse neutropenic infection model to MIC for Pseudomonas aeruginosa assessed during measurement of exposure index required for 80%; type: functional
[6] = Plasma protein binding in ICR mouse neutropenic infection model; type: ADME, cell-free; conditions: read-out: PPB (converted)
Pseudomonas aeruginosa [7] = assay: Antibacterial activity against Pseudomonas aeruginosa 1402 assessed as growth inhibition by broth microdilution method; type: functional
How it was run: (§1)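 CLSI broth microdilution MIC against P. aeruginosa 1401 (PA01) and 1402 (UC12120), the two strains used in the mouse thigh model.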

Mus musculus = assay: fAUC in ICR mouse neutropenic infection model at 12.5 to 75 mg/kg, sc; type: ADME, organism-based; set-up: dose 12.5-75 mg/kg, route subcutaneous; conditions: in vivo
How it was run: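 Infected neutropenic female ICR mice (~25 g; cyclophosphamide 150 and 100 mg/kg IP at 4 and 1 days before inoculation) received single SC doses of 12.5–75 mg/kg. Six mice per time point were sampled by cardiac puncture at eight times over 12 h, and plasma was assayed by LC-MS.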

[8] = Fraction unbound in beagle dog plasma; type: ADME, cell-free, Canis lupus familiaris
Canis familiaris [9] = assay: fAUC in beagle dog at 11 mg/kg, iv bid administered as bolus dose for 7 days measured at 1 to 7 days; type: ADME, organism-based, Canis lupus familiaris; set-up: dose 11 mg/kg, route intravenous; conditions: in vivo
Canis familiaris [10] = assay: fAUC in beagle dog at 20 mg/kg, iv bid administered as bolus dose for 7 days measured at 1 to 7 days; type: ADME, organism-based, Canis lupus familiaris; set-up: dose 20 mg/kg, route intravenous; conditions: in vivo
Canis familiaris [11] = assay: fAUC in beagle dog at 5 mg/kg, iv bid administered as bolus dose for 7 days measured at 1 to 7 days; type: ADME, organism-based, Canis lupus familiaris; set-up: dose 5 mg/kg, route intravenous; conditions: in vivo
[12] = Fraction unbound in Wistar Han rat plasma; type: ADME, cell-free
Canis familiaris [13] = assay: Nephrotoxicity in beagle dog assessed as incidence of necrotic kidney lesions at 5 to 20 mg/kg, iv bid administered as bolus dose for 7 days measured at 1 to 7 days by microscopic analysis; type: toxicity, organism-based, Canis lupus familiaris; set-up: route intravenous; conditions: in vivo
How it was run: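 Male and female Beagle dogs, 5–11 kg, received IV bolus twice daily (≥6 h apart) for 7 days at 0 (0.9% saline), 5, 11 or 20 mg/kg/day. Necropsy was the day after the last dose. Kidney proximal tubules were examined microscopically for degeneration/regeneration and graded in severity. Incidence is given as animals with lesions over animals tested.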

Rattus norvegicus [14] = assay: fAUC in Wistar Han rat at 8 mg/kg, iv bid administered as bolus dose for 7 days measured at 1 to 7 days; type: ADME, organism-based; set-up: dose 8 mg/kg, route intravenous; conditions: in vivo
Rattus norvegicus [15] = assay: fAUC in Wistar Han rat at 4 mg/kg, iv bid administered as bolus dose for 7 days measured at 1 to 7 days; type: ADME, organism-based; set-up: dose 4 mg/kg, route intravenous; conditions: in vivo
Rattus norvegicus [16] = assay: Nephrotoxicity in Wistar Han rat assessed as incidence of necrotic kidney lesions at 4 to 8 mg/kg, iv bid administered as bolus dose for 7 days measured at 1 to 7 days by microscopic analysis; type: toxicity, organism-based; set-up: route intravenous; conditions: in vivo
How it was run: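 Male Wistar Han IGS rats, 6–9 weeks old, received IV bolus twice daily (≥6 h apart) for 7 days at 0 (0.9% saline), 4 or 8 mg/kg/day. Necropsy was the day after the last dose. Kidneys were weighed and examined microscopically for proximal tubule epithelial degeneration/regeneration, graded minimal to severe. Incidence is given as animals with lesions over animals tested.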

[17] = Cytotoxicity against human RPTEC after 24 hrs by LDH assay; type: cell-based; conditions: RPTEC cells, read-out: TC50
How it was run: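 Primary human renal proximal tubule epithelial cells in REGM (EGF, hydrocortisone, epinephrine, insulin, T3, transferrin, gentamycin/amphotericin-B, FBS). After 72 h of growth at 37 °C, 5% CO2, cells were exposed for 24 h to aqueous compound at 100, 67, 44, 30, 20 and 13 μM. LDH release into the supernatant was measured by kit and TC50 (μM) derived, with PMB and PMBN as controls.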

Escherichia coli = assay: Antibacterial activity against polymyxin-sensitive Escherichia coli isolate 1 assessed as growth inhibition by broth microdilution method; type: functional
Klebsiella pneumoniae = assay: Antibacterial activity against polymyxin-sensitive ESBL-positive Klebsiella pneumoniae clinical isolate 3700 assessed as growth inhibition by broth microdilution method; type: functional
Acinetobacter baumannii [18] = assay: Antibacterial activity against polymyxin-sensitive Acinetobacter baumannii clinical isolate 3167 assessed as growth inhibition by broth microdilution method; type: functional
Acinetobacter baumannii [19] = assay: Antibacterial activity against polymyxin-resistant Acinetobacter baumannii clinical isolate 1649 assessed as growth inhibition by broth microdilution method; type: functional
Acinetobacter baumannii [20] = assay: Bactericidal activity against polymyxin-resistant Acinetobacter baumannii clinical isolate 1649; type: functional
Pseudomonas aeruginosa [21] = assay: Antibacterial activity against polymyxin-sensitive Pseudomonas aeruginosa 1401 assessed as growth inhibition by broth microdilution method; type: functional; how it was run: as §1
Pseudomonas aeruginosa [22] = assay: Antibacterial activity against polymyxin-resistant Pseudomonas aeruginosa clinical isolate 1646 assessed as growth inhibition by broth microdilution method; type: functional
How it was run: (§2)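 Test strain PA-1646 is a P. aeruginosa isolate with a mutated PmrAB two-component system. The system is constitutively active, so the modified lipid A moiety is constantly expressed on the cell surface, giving a polymyxin-resistant phenotype.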

Pseudomonas aeruginosa [23] = assay: Bactericidal activity against polymyxin-resistant Pseudomonas aeruginosa clinical isolate 1646; type: functional; how it was run: as §2
Pseudomonas aeruginosa [24] = assay: Antibacterial activity against polymyxin-resistant Pseudomonas aeruginosa clinical isolates assessed as growth inhibition by broth microdilution method

Structure (SMILES): CC(C)C[C@@H]1NC(=O)[C@@H](Cc2ccccc2)NC(=O)[C@H](CCN)NC(=O)[C@@H](NC(=O)[C@H](CN)NC(=O)[C@@H](NC(=O)[C@H](CCN)NC(=O)c2ccc(=O)n(-c3ccccc3)c2)[C@@H](C)O)CCNC(=O)[C@H]([C@@H](C)O)NC(=O)[C@H](CCN)NC(=O)[C@H](CCN)NC1=O
- fAUC ratio (Canis familiaris [1]): 1.5
- fAUC/MIC [2]: 109.63
- fAUC/MIC [3]: 85.26
- fAUC/MIC [4]: 87.92
- fAUC/MIC [5]: 157.55
- fraction unbound [6]: 0.54
- MIC (Pseudomonas aeruginosa [7]): 0.5 µg/mL
- fAUC (Mus musculus): 7200 ng·h/mL
- fraction unbound [8]: 0.58
- fAUC (Canis familiaris [9]): 64000 ng·h/mL
- fAUC (Canis familiaris [10]): 114000 ng·h/mL
- fAUC (Canis familiaris [11]): 20000 ng·h/mL
- fraction unbound [12]: 0.81
- Activity (Canis familiaris [13]): Toxic
- fAUC (Rattus norvegicus [14]): 29000 ng·h/mL
- fAUC (Rattus norvegicus [15]): 13000 ng·h/mL
- Activity (Rattus norvegicus [16]): Non-toxic
- CC50 at 24 h [17]: > 100 µM
- MIC50 (Escherichia coli): 1 µg/mL
- MIC90 (Escherichia coli): 2 µg/mL
- MIC50 (Klebsiella pneumoniae): 0.5 µg/mL
- MIC90 (Klebsiella pneumoniae): 1 µg/mL
- MIC50 (Acinetobacter baumannii [18]): 2 µg/mL
- MIC90 (Acinetobacter baumannii [18]): 2 µg/mL
- MIC50 (Acinetobacter baumannii [19]): 4 µg/mL
- MIC90 (Acinetobacter baumannii [19]): 16 µg/mL
- MBC (Acinetobacter baumannii [20]): 2 µg/mL (≈ 1.6 µM)
- MIC50 (Pseudomonas aeruginosa [21]): 1 µg/mL
- MIC90 (Pseudomonas aeruginosa [21]): 2 µg/mL
- MIC (Pseudomonas aeruginosa [22]): 4 µg/mL
- MIC50 (Pseudomonas aeruginosa [22]): 2 µg/mL
- MBC (Pseudomonas aeruginosa [23]): 8 µg/mL (≈ 6.42 µM)
- MIC90 (Pseudomonas aeruginosa [24]): 8 µg/mL
